Screening results from PubChem.
Rows were chosen to be rich in hits. Some 4.6% of all compounds tested hit in one or more screens of this group.
TAAR1 ag – human TAAR1 agonism. Q96RJ0. CHO RD-HGA16 TAAR1, Fluo-8 calcium fluorescence; vehicle wells 0%, saturating PEA agonist 100%. activation, % at 3 µM. 360,000 compounds, 0.99% hits. AID 624467;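 active means activation above the mean activation of all test compounds in the run plus 3 SD, cut at about 38% in these data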
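System: CHO-derived RD-HGA16 cells with stable Gα16 and human TAAR1 / Times: 17-24 h plating, Fluo-8 75 min 37 °C, 30 min RT / Technique: calcium-sensitive Fluo-8 signal, excitation 470-495, emission 515-575 nm / Measure: % activation relative to PEA EC100 response / Benchmarks: DMSO and PEA EC100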
OX1R antag-1 – blocks the human orexin 1 receptor | OX1R-expressing cells, FRET antagonist read-out | inhibition, % at 6.6 µM | 330,000 compounds, 1.8% hits | O43613; in the data active means inhibition mostly above about 38%, no sharp cut-off; inactive means mostly below about 40%
Target sequence (O43613 whole entry, looked up): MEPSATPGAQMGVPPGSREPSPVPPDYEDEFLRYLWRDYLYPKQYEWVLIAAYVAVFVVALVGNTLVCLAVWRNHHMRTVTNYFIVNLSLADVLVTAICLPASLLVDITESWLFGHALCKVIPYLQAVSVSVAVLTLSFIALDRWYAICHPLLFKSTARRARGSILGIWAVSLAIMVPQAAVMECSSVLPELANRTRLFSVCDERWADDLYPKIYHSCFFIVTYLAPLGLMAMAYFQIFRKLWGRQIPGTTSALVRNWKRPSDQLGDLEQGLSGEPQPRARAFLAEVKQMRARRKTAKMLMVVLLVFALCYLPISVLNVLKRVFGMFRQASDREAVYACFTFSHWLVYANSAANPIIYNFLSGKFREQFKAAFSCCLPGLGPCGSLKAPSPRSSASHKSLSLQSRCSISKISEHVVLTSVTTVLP
CHO parental Ca – counter-screen for OX1R antagonists: effect in parental CHO cells; parental CHO-K1, ATP-induced calcium, Fluo-8 fluorescence; inhibition, % at 5.6 µM; 330,000 compounds, 0.63% hits; AID 463079;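 active means inhibition above that plate's mean sample inhibition plus 3 SD, cut at about 26% in these data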
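Test system: parental CHO cells; detection: calcium-sensitive Fluo-8 fluorescence; evaluation: percent inhibition of calcium signal; also added: ATP as calcium-mobilizing challenge; repeats: one well per compound; control set: ATP-challenged DMSO wells low, unchallenged DMSO wells high; compound: single nominal dose of 5.6 µM per compound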
GPR7 antag – blocks human GPR7 receptor signaling | inhibition, % at 4.4 µM | P48145 | AID 1861 | 290,000 compounds, 1.1% hits | GPR7-expressing cells, fluorescence antagonist assay; in the data active means inhibition above about 16%, passing the limit was not always enough;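 further: cells stimulated with the agonist NPW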
Target sequence (P48145 whole entry, looked up): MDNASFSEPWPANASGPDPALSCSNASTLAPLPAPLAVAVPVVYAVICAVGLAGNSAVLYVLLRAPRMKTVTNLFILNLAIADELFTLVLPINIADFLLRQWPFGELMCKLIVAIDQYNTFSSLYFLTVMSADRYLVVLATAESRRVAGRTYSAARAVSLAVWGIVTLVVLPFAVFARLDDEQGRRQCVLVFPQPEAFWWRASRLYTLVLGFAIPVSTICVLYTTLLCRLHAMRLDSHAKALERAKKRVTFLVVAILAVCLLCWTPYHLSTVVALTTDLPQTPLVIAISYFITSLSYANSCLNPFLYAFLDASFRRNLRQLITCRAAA
TAAR1 antag – human TAAR1 antagonism. CHO RD-HGA16 TAAR1, Fluo-8 calcium fluorescence, antagonist. inhibition, % at 3 µM. 360,000 compounds, 1.5% hits. AID 624466;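 active means inhibition above a per-plate cutoff, the mean inhibition of test compounds on that plate plus 3 SD, cut at about 49% in these data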
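test system = CHO RD-HGA16 cells bearing hTAAR1 | replication = singlicate | controls = DMSO-only wells and EC80 β-PEA-stimulated wells | reagent = EC80 β-phenethylamine stimulus | read-out basis = percent inhibition of PEA-evoked calcium signal, max/basal emission ratio | schedule = seeding 17-24 h prior, 75-min 37 °C, 30-min RT dye loading | signal = kinetic Fluo-8 calcium fluorescence measurement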
OX1R antag-2 – antagonists of human orexin 1 receptor; 330,000 compounds, 0.43% hits; CHO/OX1R cells, Fluo-8 calcium fluorescence, orexin A; inhibition, % at 5 µM;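 active means inhibition above its plate's threshold, mean inhibition of all tested compounds on the plate plus 3 SD, cut at about 37% in these data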
TAAR1 ag conf – confirmation of human TAAR1 agonists | shares compounds with TAAR1 ag | CHO RD-HGA16 TAAR1, Fluo-8 calcium fluorescence; scaled: DMSO 0%, maximal phenethylamine 100% | activation, % at 3 µM | 2,400 compounds, 82% hits;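 active means activation above a cutoff set at the run's mean compound activation plus 3 SD, cut at about 39% in these data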
Ga16 ag counter – counter-screen for TAAR1 agonists: nonselective agonists in parental cells | 2,400 compounds, 50% hits | shares compounds with TAAR1 ag | activation, % at 3 µM | CHO-Ga16 parental, Fluo-8 calcium fluorescence; normalized to maximal ATP response, DMSO zero | AID 651787;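 active means activation above the run cutoff, the mean activation over all tested wells plus 3 SD, cut at about 12% in these data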
TAAR1 desensitize – counter-screen for human TAAR1 agonists: agonists that desensitize TAAR1. shares compounds with TAAR1 ag. CHO RD-HGA16 hTAAR1, Fluo-8 calcium, beta-PEA response inhibition. inhibition, % at 3 µM. 2,400 compounds, 46% hits. AID 651951;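 active means inhibition above the run cutoff, the mean inhibition of all test compounds plus 3 SD, cut at about 49% in these data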;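 further: beta-PEA stimulus applied at its EC80; loss of beta-PEA calcium signal after compound pretreatment read as receptor desensitization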
Ga16 nonsel ant – nonselective Ga16 antagonist in TAAR1 agonist counter-screen; shares compounds with TAAR1 ag; CHO-Ga16 ATP-induced calcium, Fluo-8 fluorescence; inhibition, % at 3 µM; 2,400 compounds, 39% hits;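 active means inhibition above the plate's mean compound inhibition plus 3 SD, computed per plate, cut at about 22% in these data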
Hits are given with their value; n = inactive; x = no result given.

SMILES	TAAR1 ag	OX1R antag-1	CHO parental Ca	GPR7 antag	TAAR1 antag	OX1R antag-2	TAAR1 ag conf	Ga16 ag counter	TAAR1 desensitize	Ga16 nonsel ant
Nc1ncnc2c(C3OC(CO)C(O)C3O)c[nH]c12 (stereo not drawn)	n	x	x	x	n	x	x	x	x	x
O=[N+]([O-])c1cccc(NC(=S)N2CCc3ccccc3C2)c1	55.1	n	n	n	n	n	49.8	n	n	n
Cc1cc2nc3c(=O)n(C4CCCCC4)c(=O)[nH]c3nc2cc1N	57	x	x	n	n	x	n	64	n	39
COc1ccc(CNC(=O)CN2C(=O)c3ccccc3C2=O)cc1	n	n	n	n	n	n	x	x	x	x
C[C@@H]1CN([C@@H](C)CO)C(=O)CCCn2cc(nn2)CO[C@H]1CN(C)S(C)(=O)=O	n	x	x	x	n	x	x	x	x	x
COc1ccc2nc(SCC(=O)NC3CCCC3)c(C)cc2c1	n	n	n	n	n	n	x	x	x	x
O=C1C(Cl)=C(NCCc2ccccc2)C(=O)N1CCc1ccccc1	43.2	n	n	n	65.7	n	73.3	n	83.2	32.2
CC(C)OC(=O)N(C)C[C@H]1OCc2cn(nn2)CCCC(=O)N([C@@H](C)CO)C[C@@H]1C	n	x	x	x	n	x	x	x	x	x
O=C(C[C@@H]1C=C[C@H](NS(=O)(=O)c2ccccc2F)[C@@H](CO)O1)NCCCN1CCOCC1	n	x	x	x	n	x	x	x	x	x
CC(C)Oc1ccc(S(=O)(=O)N2CCOCC2)cc1NC(=O)c1ccc(Cl)c(S(=O)(=O)N2CCOCC2)c1	n	x	x	x	n	x	x	x	x	x
O=C(NCCC1=CCCCC1)c1[nH]c(C(F)(F)F)nc1-c1ccccc1	n	x	x	x	n	x	x	x	x	x
Cc1cc(C(F)F)n2ncc(C(=O)NCCc3ccccc3Cl)c2n1	68.3	n	n	n	n	n	69.5	n	n	n
Cc1ccc(C(=O)O)cc1NC(=O)CCc1c(C)noc1C	n	x	x	x	n	x	x	x	x	x
Nc1ccc(S(=O)(=O)Nc2nccs2)cc1N=Nc1ccccc1[N+](=O)[O-]	n	x	x	x	n	x	x	x	x	x
CN(CCOC(=O)/C=C/c1ccccc1)C(C)(C)C	n	n	n	n	n	n	x	x	x	x
COCCN1Cc2cccc(C(=O)NCCc3ccccc3)c2C1=O	n	n	n	n	n	n	x	x	x	x
O=C(CSc1cc(Cl)ccc1Cl)NC1CCCc2ccccc21 (stereo not drawn)	n	n	n	n	n	n	x	x	x	x
COc1cc(CN2CCNC(=O)C2CC(=O)N2CCc3ccccc3C2)cc(OC)c1 (stereo not drawn)	65.6	n	n	n	n	n	67.6	n	n	n
CC(C)c1ccc(CC(=O)N2CCC2(C)C(=O)NS(=O)(=O)c2cccc(C#N)c2)cc1 (stereo not drawn)	n	x	x	x	n	x	x	x	x	x
CC1(C)c2[nH]c3ccccc3c2C[C@H]2C(=O)N(Cc3cccc(F)c3)C(=O)N21	n	n	n	x	n	n	x	x	x	x
CCOP(=O)(c1ccccc1)c1nc(-c2ccccc2Cl)oc1N1CCCCC1 (stereo not drawn)	48	n	n	n	n	n	n	n	n	n
C/C(=N\NC(=O)c1nnn(-c2nonc2N)c1-c1ccccc1)c1ccco1	106.4	x	x	n	n	x	120.1	86.7	n	n
CCN(CC)CCN(Cc1cc2cc3c(cc2[nH]c1=O)OCO3)C(=S)NC	n	n	n	n	n	n	x	x	x	x
O=C(O)C1C2C=CC(C2)C1C(=O)NCCCc1ccccc1 (stereo not drawn)	76.1	n	n	n	n	n	79.6	n	n	n
O=C(CCN1CCCC1Cc1ccccc1)c1ccc2c(c1)OCCO2 (stereo not drawn)	87.0	n	n	n	73.4	n	101.1	n	84.8	n
SMILES	TAAR1 ag	OX1R antag-1	CHO parental Ca	GPR7 antag	TAAR1 antag	OX1R antag-2	TAAR1 ag conf	Ga16 ag counter	TAAR1 desensitize	Ga16 nonsel ant
O=C(CCN1CCC(c2ccccc2)C1)c1ccc2c(c1)OCCO2 (stereo not drawn)	82.5	n	n	n	82.8	n	80.1	n	86.1	n
C=CCNc1nc(C(F)(F)F)nc2c1nnn2Cc1ccccc1Cl	49.9	n	n	n	n	n	54.2	35.2	n	n
CC(CNC(=O)C1CCCCC1C(=O)O)c1ccccc1 (stereo not drawn)	x	n	n	n	x	n	x	n	x	n
Cc1nc2c(C(=O)NCCc3ccccc3Cl)c[nH]n2c(=O)c1Cl	83.8	n	n	n	61.2	n	79.7	13.8	82.5	n
Nc1nc2c(ncn2[C@@H]2O[C@H](C(=O)N[C@@H](Cc3ccccc3)C(=O)NCC3CCCCC3)[C@@H](O)[C@H]2O)c(=O)[nH]1	n	x	x	x	n	x	x	x	x	x
O=C(Nc1ccc(F)cc1)C(c1ccccc1)N1CCN(c2ccncc2)CC1 (stereo not drawn)	n	x	x	x	n	x	x	x	x	x
CCn1c(=O)c(C(=O)NNC(=O)c2ccccc2F)c(O)c2ccccc21	102	n	n	n	52	n	99	89	56	60
COc1ccccc1NC(=O)c1ccccc1S(=O)(=O)c1ccc([N+](=O)[O-])cc1	n	n	n	n	n	n	x	x	x	x
O=c1c2ccc([N+](=O)[O-])cc2ncn1Cc1ccccc1C(F)(F)F	51.1	n	n	n	n	n	n	21.5	n	n
Cc1c(NC(=O)COC(=O)c2cccn2C)c(=O)n(-c2ccccc2)n1C	n	n	n	x	n	n	x	x	x	x
COc1ccc(OCC2CN(Cc3ccccc3)S(=O)(=O)CCO2)cc1 (stereo not drawn)	n	x	x	x	n	x	x	x	x	x
CCN(CC)c1ccc(/C=C2/C(=O)c3ccc(C(=O)O)cc3C2=O)cc1	265	n	n	n	103	83	214	199	105	98
CCOC(=O)c1cc2c(=O)n3cccc(C)c3nc2n(Cc2ccco2)c1=NC(=O)c1cccnc1	n	x	x	n	n	x	x	x	x	x
N#Cc1c(-c2ccccc2)nc(SCC(=O)N(c2ccccc2)c2ccccc2)[nH]c1=O	n	n	n	n	n	n	x	x	x	x
O=C(Nc1cccc(N2C(=O)C=CC2=O)c1)c1cccs1	57	n	n	x	n	n	n	19	n	22
COCCCNC(=O)/C(C#N)=C/c1c(N2CCN(c3cccc(Cl)c3)CC2)nc2c(C)cccn2c1=O	n	n	n	n	n	n	x	x	x	x
COc1cccc(/C=N/NC(=O)c2ccc3nc[nH]c3c2)c1O	n	n	n	n	n	n	x	x	x	x
Fc1c(F)c(C(F)(F)F)c(F)c(F)c1N/N=C\c1cccs1	92	n	n	n	75	n	70	86	71	80
Cn1c(CNC(=O)C2CCCCC2)cc2cc(Cl)ccc21	64.7	n	n	n	70.1	n	n	n	n	n
